Reference: ChEMBL document CHEMBL5661977, “BI 6727, a Polo-like kinase inhibitor with improved pharmacokinetic profile and broad antitumor activity” (Clin Cancer Res, 2009)

Experiments:
[1] = Clearance in Wistar rat at 10 mg/kg, iv by HPLC-MS/MS analysis; assay type: ADME, organism-based; conditions: in vivo
Outline: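 Male Wistar Crl:WI (Han) rats, n = 4, given a single 5-min i.v. infusion. BI 6727 measured in EDTA plasma at various times after the infusion started, by HPLC-MS/MS with internal standard. Parameters came from noncompartmental analysis. Terminal half-life was taken from the last two time points after i.v. dosing.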

HCT-116 = assay: Antitumor activity against human HCT-116 cells xenografted in BomTac:NMRI-Foxn1nu mouse assessed as T/C at 20 mg/kg, iv administered twice a week upto 6 weeks relative to control; assay type: functional
Outline: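 Female nude mice bore s.c. HCT 116 (2×10^6 cells), NCI-H460 (1×10^6 cells) or serially transplanted CXB1 tumor pieces. At ~50–100 mm³, mice were randomized into groups of 10 and dosed i.v. (0.1 N HCl/saline) or by gavage (0.5% hydroxyethyl-cellulose) at 10 mL/kg. Calipers read thrice weekly, volume = length×width²×π/6. T/C from median volumes on the last day.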

[2] = AUC (0 to 24 hrs) in human HCT-116 cells xenografted in BomTac:NMRI-Foxn1nu mouse at 25 mg/kg, iv administered twice a week upto 6 weeks by HPLC-MS/MS analysis; assay type: ADME, organism-based; conditions: in vivo, 1008 h
[3] = Drug uptake in human HCT-116 cells xenografted in BomTac:NMRI-Foxn1nu mouse plasma at 35 mg/kg, iv measured after 168 hrs by HPLC-MS/MS analysis; assay type: ADME, organism-based
Outline: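 Female nude mice bearing s.c. HCT 116 xenografts (2 × 10⁶ cells), n = 3 per time point, given a single i.v. dose. Tumor, organs and EDTA plasma collected at 1, 8, 24, 48, 96 and 168 h. Tissue extracts and plasma analysed by HPLC-MS/MS. Tissue nmol/mg converted to nmol/L assuming density 1.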

clearance [1]: 8.9 mL/min/kg
AUC [2]: 75 µM·h
concentration at 168 h [3]: 8 nM
SMILES: CC[C@@H]1C(=O)N(C)c2cnc(Nc3ccc(C(=O)N[C@H]4CC[C@H](N5CCN(CC6CC6)CC5)CC4)cc3OC)nc2N1C(C)C [VOLASERTIB]
T/C (HCT-116): 1%
